# Source: the EternaBench riboswitch data
# System: MS2 coat protein
# Experiment: apparent Kd, MS2 coat protein; higher = weaker binding; RNA-MaP array; FMN 200 µM where present
# Outline: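 Stalled E. coli RNA polymerase produced the designs on Illumina sequencing-chip clusters. SNAP-549-labelled MS2 coat protein was added from 0.7 or 1.5 nM, doubling to 3 µM, without and then with constant ligand, in 100 mM Tris-HCl pH 7.5, 80 mM KCl, 4 mM MgCl2, BSA, DTT, yeast tRNA and Tween-20. The apparent Kd is the median of filtered per-cluster fits of green signal normalised to red-channel RNA signal and control-cluster median Fmax.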
# [1] = designed as: OFF switch for flavin mononucleotide, no ligand
# [2] = ligand present: flavin mononucleotide, designed as: OFF switch for flavin mononucleotide
# [3] = designed as: ON switch for flavin mononucleotide, no ligand
# [4] = ligand present: flavin mononucleotide, designed as: ON switch for flavin mononucleotide
Sequence,apparent Kd [1] [nM],apparent Kd [2] [nM],apparent Kd [3] [nM],apparent Kd [4] [nM]
GUAGAGUAGUGAGGAUAUACGAGAACGAUAGUUCGGCGAUCCAUUAAUACAUGAGGAUCACCCAUGUAGAAGGCACUUCUCUAC,7.11,90.4,–,–
UGAUAGGACAGAGGAUAUACGUGCUAGAGAUACUAGCAAAAUUUCCUCACAUGAGGAUCACCCAUGUAGAAGGCUGUCCUAUCU,47.8,1100,–,–
AAGACAUGAGGAUCACCCAUGUAAAGACCGGUCGAUCAAUGUGAGGAUAUACGAUAAUUGAUAGGGUAGAAGGCACUGGGUUGA,–,–,264,151
AACACGAGAGGUGUUGUCUAAUCACAUGAGGAUCACCCAUGUAAGGAUAUCGCGGCUAUCGGCAUCGAGAAGGUACAGGGAGCA,17.8,38.2,–,–
GUGGUAUUCGUAGGAUAUCCGUCGCCACCGUGUGGAGAAGGACGAACAUGAGGAUCACCCAUGUAUCAUGGUGUGGACGUUGUC,80.2,88.4,–,–
CGCACUAUACAUGAGGAUCACCCAUGUUAAUAUGAGAUAGUCAGAAGGCAUUGUAUGAGAAAUUAUGAGGAUAUGAAUAGUGCG,–,–,106,32.8
GGUGGCCGAGGAUAUACGGACGUGUCGCCGGGUGUCGUGGGACAUGAGGAUCACCCAUGUAGAAGGUGGUUGUC,187,147,–,–
AUUGAGAUAGCGAUAUGAUCGAGAGAUCAUGUCGCUAAGUUUAGAAGGACAUGAGGAUCACCCAUGUAGGAUAUGGGAGUAGAA,–,–,128,57.5
UGGUUGUGUGUCAGGAUAUGGUCUGGUGUUUCGGGCUAGAAGGGACAUGAGGAUCACCCAUGUGGCUGGCGGGU,262,439,–,–
AAUUGACACGUAGGAUAUCGAACUAUAUUAACACGAGAAGGACGUACAUGAGGAUCACCCAUGUUUAAUGGAGUAGAUAAGUUG,144,283,–,–
UGGACUGGGCAGAAGGGACAUGAGGAUCACCCAUGUCUUGGGCUACUUCAGUCAGGAUAUGCCCGUUGAAUAUCCGUGCAUCAA,10.2,52.6,–,–
GUCAGCUCGUGAGGAUAUACAACACUGCUUCGGCAGUGUAAUAAGAUCACAUGAGGAUCACCCAUGUAGAAGGCACGAGCUGAU,12,250,–,–
AGAGAUGACGAAGGAUAUGGAUACAUGAGGAUCACCCAUGUUUAUAUAGUGAAAUUGAUUGAAUUCCAGAAGGUCGAAUAAAAG,46.7,36.9,–,–
GCGGAGUGAGGAUAUCCAAUUUAACGUACCAAUUAGGUACGGGAGAAGGCACAUGAGGAUCACCCAUGUACCGC,72.4,53.5,–,–
CUGAUGUUAGGAUAUCAGGUUGUGCGCGAAGGCGGGCGGCAUGAGAAGGAACAUGAGGAUCACCCAUGUGACGA,29.4,85,–,–
AUAUCUUGUCGAGGAUAUGUAGUAUUGAUCUGAAAACAUGAGGAUCACCCAUGUAUACGGUGGGUACAGAAGGUGGAUGUAGAA,416,427,–,–
AAAACACGCGAGAAGGAGGCCUGAUCCUCCACAUGAGGAUCACCCAUGUGCCUAGGAUAUCGCAACCUUUCAGGUUACACCUGG,70,10.2,–,–
GAGGUAUUCGUAGGAUAUCCGUCGCCACCGUGUGGAGAAGGACGAACAUGAGGAUCACCCAUGUAUCAUGGUGUGGACGCUUUC,71.5,82.8,–,–
UGUAUGGACAGAGGAUAUGCCGGUAGGAUCUACUAUCGAAGAAUCCUCACAUGAGGAUCACCCAUGUAGAAGGCUGUCCAUACU,9.36,42.8,–,–
CGGGCGCGAGGAUAUACAUGAGGAUCACCCAUGUAACGGGUUUGAAUCGGGCUUGCGUGUAGAAGGUGUGUUUG,86,73.8,–,–
